Measurements as given in ChEMBL document CHEMBL1133331, “Guanylpiperidine peptidomimetics: potent and selective bis-cation inhibitors of factor Xa” (Bioorg Med Chem Lett, 2000).

Columns and labels:
[1] = molecular target: T1, Coagulation factor X (Homo sapiens, UniProt P00742); experiment: In vitro inhibition of human Coagulation factor X.
[2] = molecular target: Serine protease 1 (Homo sapiens, UniProt P07477); experiment: In vitro inhibition of human trypsin.
Outline: (§1)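 Purified human enzymes (plasmin, thrombin/factor IIa, trypsin) were each tested for inhibitor-dependent cleavage of a chromogenic substrate. IC50 is the concentration that blocks 50% of substrate cleavage.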

[3] = molecular target: Prothrombin (Homo sapiens, UniProt P00734); experiment: In vitro inhibition of human thrombin.; outline: as §1
[4] = molecular target: Plasminogen (Homo sapiens, UniProt P00747); experiment: In vitro inhibition of human plasmin.; outline: as §1
Plasminogen, sequence (P00747 97-580 limits assumed): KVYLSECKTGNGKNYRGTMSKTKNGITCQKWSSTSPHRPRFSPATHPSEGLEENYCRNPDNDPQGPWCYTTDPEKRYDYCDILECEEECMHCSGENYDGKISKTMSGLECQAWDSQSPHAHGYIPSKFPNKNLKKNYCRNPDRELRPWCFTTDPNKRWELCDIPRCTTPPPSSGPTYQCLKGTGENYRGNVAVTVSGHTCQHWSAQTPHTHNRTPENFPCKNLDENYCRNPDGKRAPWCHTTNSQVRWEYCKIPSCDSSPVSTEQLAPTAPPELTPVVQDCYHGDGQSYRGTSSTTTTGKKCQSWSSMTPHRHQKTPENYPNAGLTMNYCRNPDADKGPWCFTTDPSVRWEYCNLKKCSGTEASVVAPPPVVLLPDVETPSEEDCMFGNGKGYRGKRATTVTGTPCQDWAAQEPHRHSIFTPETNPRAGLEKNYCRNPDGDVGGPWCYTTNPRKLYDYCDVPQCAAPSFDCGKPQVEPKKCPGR
Plasminogen, sequence (P00747 581-810 limits assumed): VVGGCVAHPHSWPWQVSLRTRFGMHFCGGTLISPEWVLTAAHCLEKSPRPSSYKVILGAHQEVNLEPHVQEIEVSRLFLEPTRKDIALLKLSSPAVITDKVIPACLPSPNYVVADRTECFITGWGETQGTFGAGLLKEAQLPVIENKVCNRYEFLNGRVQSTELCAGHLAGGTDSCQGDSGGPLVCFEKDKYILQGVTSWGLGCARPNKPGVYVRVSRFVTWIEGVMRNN

[5] = Concentration required to inhibit the activation of human prothrombin in a preformed complex of factor Xa, factor IIa and phospholipid in vitro; details: in the assay text read “factor Va” for “factor IIa”
Outline: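 The assembled prothrombinase complex was assayed with its natural substrate, prothrombin, to measure inhibition of prothrombin activation. IC50 is the concentration giving 50% inhibition.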

[6] = Ratio of inhibitory concentration of prothrombinase to that of human factor Xa was determined
[7] = molecular target: T1, Coagulation factor X; experiment: Concentration required to inhibit the cleavage of the chromogenic substrate by human enzyme Coagulation factor X in vitro
[8] = molecular target: T1, Coagulation factor X; experiment: Concentration required for classical fast inhibition of cleavage of the chromogenic substrate by human enzyme Coagulation factor X in vitro
[9] = molecular target: T1, Coagulation factor X; experiment: In vitro inhibitory activity against human Coagulation factor X

Serine protease 1, sequence (P07477 whole entry): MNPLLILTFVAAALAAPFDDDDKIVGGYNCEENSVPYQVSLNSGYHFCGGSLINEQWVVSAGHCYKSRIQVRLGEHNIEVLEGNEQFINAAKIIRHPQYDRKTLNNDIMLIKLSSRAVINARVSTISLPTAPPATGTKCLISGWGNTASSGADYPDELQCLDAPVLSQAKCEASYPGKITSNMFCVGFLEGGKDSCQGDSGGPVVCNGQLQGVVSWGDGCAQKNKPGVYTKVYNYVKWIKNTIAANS
T1 sequence (P00742 41-179 limits assumed): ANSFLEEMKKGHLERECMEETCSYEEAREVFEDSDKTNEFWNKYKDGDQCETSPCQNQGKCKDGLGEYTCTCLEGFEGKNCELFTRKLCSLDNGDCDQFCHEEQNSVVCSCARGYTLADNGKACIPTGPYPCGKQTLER
T1 sequence (P00742 235-488 limits assumed): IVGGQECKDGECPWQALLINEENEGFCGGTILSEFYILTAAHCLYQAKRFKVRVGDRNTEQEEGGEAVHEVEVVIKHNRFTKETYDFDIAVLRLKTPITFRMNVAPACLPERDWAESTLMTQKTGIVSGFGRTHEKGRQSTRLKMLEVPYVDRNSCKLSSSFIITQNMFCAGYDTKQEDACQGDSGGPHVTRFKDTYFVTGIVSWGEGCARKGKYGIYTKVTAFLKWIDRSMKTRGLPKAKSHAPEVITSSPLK

SMILES	IC50 [1] [nM]	IC50 [2] [nM]	IC50 [3] [nM]	IC50 [4] [nM]	IC50 [5] [nM]	Ratio [6]	IC50 [7] [nM]	Ki [8] [nM]	Ki [9] [nM]
COC(=O)c1cccc(CS(=O)(=O)N[C@H](CC2CCN(C(=N)N)CC2)C(=O)NCC(=O)N[C@H]2CCCN(C(=N)N)C2O)c1 (some centres undefined)	2.2	145	> 2500	387					
N=C(N)NCCC[C@@H](NC(=O)OCc1ccccc1)C(=O)NCC(=O)N[C@H]1CCCN(C(=N)N)C1O (stereo in doubt) [listing 1 of 2 here]	0.9				3.4				
COC(=O)c1ccccc1CS(=O)(=O)N[C@H](CC1CCCN(C(=N)N)C1)C(=O)NCC(=O)N[C@H]1CCCN(C(=N)N)C1O (stereo in doubt; form 1)	1.37	15	1100	1950					
N=C(N)N1CCC(C[C@@H](NS(=O)(=O)Cc2ccccc2C(=O)O)C(=O)NCC(=O)N[C@H]2CCCN(C(=N)N)C2O)CC1 (some centres undefined)	5.7	447	> 2500	2500	12	2.3	5.3		
N=C(N)N1CCCC(C[C@@H](NS(=O)(=O)Cc2ccccc2)C(=O)NCC(=O)N[C@H]2CCCN(C(=N)N)C2O)C1 (single isomer, unassigned) [listing 1 of 2 here]						2			
N=C(N)N1CCCC(C[C@@H](NS(=O)(=O)Cc2ccccc2)C(=O)NCC(=O)N[C@H]2CCCN(C(=N)N)C2O)C1 (stereo in doubt) [listing 1 of 2 here]						3.6			
N=C(N)N1CCCC(C[C@@H](NS(=O)(=O)Cc2ccccc2)C(=O)NCC(=O)N[C@H]2CCCN(C(=N)N)C2O)C1 (single isomer, unassigned) [listing 2 of 2 here]	1.2	120	> 2500	919	4.2				
N=C(N)N1CCC(C[C@@H](NS(=O)(=O)Cc2ccccc2-n2cnnn2)C(=O)NCC(=O)N[C@H]2CCCN(C(=N)N)C2O)CC1 (some centres undefined)	2.6	537	> 2500	872	69	3		23	
N=C(N)N1CCCC(C[C@@H](NS(=O)(=O)Cc2ccccc2C(=O)O)C(=O)NCC(=O)N[C@H]2CCCN(C(=N)N)C2O)C1 (stereo in doubt)	4.2	33	352	> 2500					
N=C(N)NCCC[C@@H](NC(=O)OCc1ccccc1)C(=O)NCC(=O)N[C@H]1CCCN(C(=N)N)C1O (stereo in doubt) [listing 2 of 2 here]						3.8			
N=C(N)NCCC[C@@H](NC(=O)OCc1ccccc1)C(=O)NCC(=O)N[C@H]1CCCN(C(=N)N)C1O (single isomer, unassigned) [listing 1 of 2 here]						0.23			
N=C(N)NCCC[C@@H](NC(=O)OCc1ccccc1)C(=O)NCC(=O)N[C@H]1CCCN(C(=N)N)C1O (single isomer, unassigned) [listing 2 of 2 here]	35				7.9				
N=C(N)NCCC[C@@H](NS(=O)(=O)Cc1ccccc1)C(=O)NCC(=O)N[C@H]1CCCN(C(=N)N)C1O (some centres undefined)	0.9	75	> 2500	1190					
N=C(N)N1CCC(C[C@@H](NS(=O)(=O)Cc2cccc(C(=O)O)c2)C(=O)NCC(=O)N[C@H]2CCCN(C(=N)N)C2O)CC1 (some centres undefined)	4.3	211	> 2500	231	14	0.9		16	
COC(=O)N[C@H](CC1CCN(C(=N)N)CC1)C(=O)NCC(=O)N[C@H]1CCCN(C(=N)N)C1O (some centres undefined)		412	> 2500	> 2500					23
CCOC(=O)c1ccc(CCOC(=O)N[C@H](CC2CCN(C(=N)N)CC2)C(=O)NCC(=O)N[C@H]2CCCN(C(=N)N)C2O)cc1 (some centres undefined)		158	> 2500	1440					16
N=C(N)N1CCCC(C[C@@H](NS(=O)(=O)Cc2ccccc2)C(=O)NCC(=O)N[C@H]2CCCN(C(=N)N)C2O)C1 (stereo in doubt) [listing 2 of 2 here]	0.92	31	> 2500	726	3.3				
COC(=O)c1ccccc1CS(=O)(=O)N[C@H](CC1CCN(C(=N)N)CC1)C(=O)NCC(=O)N[C@H]1CCCN(C(=N)N)C1O (some centres undefined)	0.94	147	> 2500	965					
N=C(N)N1CCCC(C[C@@H](NS(=O)(=O)Cc2ccccc2C(=O)O)C(=O)NCC(=O)N[C@H]2CCCN(C(=N)N)C2O)C1 (single isomer, unassigned)	2.1	240	> 2500	2500					
N=C(N)N1CCC(C[C@@H](NS(=O)(=O)Cc2ccccc2)C(=O)NCC(=O)N[C@H]2CCCN(C(=N)N)C2O)CC1 (some centres undefined)	0.83	169	> 2500	869	3.1	3.7			
N=C(N)N1CCC(C(NS(=O)(=O)Cc2ccccc2)C(=O)NCC(=O)N[C@H]2CCCN(C(=N)N)C2O)CC1 (some centres undefined)	1.1	25	> 2500	678					
COC(=O)c1ccccc1CS(=O)(=O)N[C@H](CC1CCCN(C(=N)N)C1)C(=O)NCC(=O)N[C@H]1CCCN(C(=N)N)C1O (stereo in doubt; form 2)	1.08	124	> 2500	894					
N=C(N)NCCC[C@@H](NC(=O)OCc1ccccc1)C(=O)NCC(=O)N[C@H]1CCCN(C(=N)N)C1O (stereo in doubt; 1)	34.9	115	> 2500	> 2500					
